# Source: PubChem BioAssay (Johns Hopkins Ion Channel Center)
# TRPC6 act = activates the mouse TRPC6 cation channel | Q61143 | HEK293-TRPC6 membrane potential dye fluorescence; active compounds read high | B-score at 10 µM | hit rate 0.13% among 310,000;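 active = B-score of the integrated fluorescence ratio above library mean plus 3 SD, and starting fluorescence ratio within library mean plus 5 SD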;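 also: higher score means more depolarization so channel activation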
# TRPC4 inh = blocks the mouse TRPC4 cation channel; Q9QUQ5; HEK293 TRPC4beta/mu-opioid, DAMGO-evoked Fluo4 calcium flux; active compounds read low; B-score at 10 µM; hit rate 0.39% among 300,000; AID 2247;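 active = B-score over 3 SD under the library average, no early fluorescence shift, positive overall ratio signal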
# Target sequence (Q9QUQ5 whole entry, looked up): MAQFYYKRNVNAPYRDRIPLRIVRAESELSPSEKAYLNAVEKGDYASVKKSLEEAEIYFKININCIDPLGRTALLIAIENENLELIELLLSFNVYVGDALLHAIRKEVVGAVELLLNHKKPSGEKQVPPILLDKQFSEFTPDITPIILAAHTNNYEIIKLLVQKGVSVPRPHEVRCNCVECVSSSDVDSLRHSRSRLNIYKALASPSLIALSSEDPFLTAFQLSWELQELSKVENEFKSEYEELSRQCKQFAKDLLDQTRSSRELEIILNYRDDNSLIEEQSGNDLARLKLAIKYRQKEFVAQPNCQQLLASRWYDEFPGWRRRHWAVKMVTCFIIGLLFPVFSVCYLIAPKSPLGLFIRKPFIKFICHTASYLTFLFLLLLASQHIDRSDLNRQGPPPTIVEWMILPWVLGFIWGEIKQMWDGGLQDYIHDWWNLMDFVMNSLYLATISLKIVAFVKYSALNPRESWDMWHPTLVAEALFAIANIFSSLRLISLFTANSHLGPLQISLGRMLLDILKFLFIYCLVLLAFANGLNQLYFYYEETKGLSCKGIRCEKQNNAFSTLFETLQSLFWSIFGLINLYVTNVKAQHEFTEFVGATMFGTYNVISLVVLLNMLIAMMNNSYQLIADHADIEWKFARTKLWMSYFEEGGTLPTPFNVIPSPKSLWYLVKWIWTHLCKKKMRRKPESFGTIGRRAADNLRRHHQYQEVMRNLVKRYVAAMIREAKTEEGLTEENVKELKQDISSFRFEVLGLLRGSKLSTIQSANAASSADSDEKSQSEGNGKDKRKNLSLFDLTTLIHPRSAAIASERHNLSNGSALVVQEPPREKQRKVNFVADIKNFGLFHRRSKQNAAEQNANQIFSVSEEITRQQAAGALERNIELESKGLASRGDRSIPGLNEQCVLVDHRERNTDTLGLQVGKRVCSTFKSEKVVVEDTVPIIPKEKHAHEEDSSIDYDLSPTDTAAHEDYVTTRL
#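 Assay system – HEK293 line stably carrying TRPC4beta and mu-opioid receptor · Doses – single dose · Detection – Fluo4 calcium-dye fluorescence, kinetic read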
# TRPC6 inhibitor = mouse TRPC6 channel inhibition; Q61143; hit rate 1.1% among 310,000; B-score at 10 µM; HEK293-TRPC6, membrane potential dye, ACh-evoked depolarization; active compounds read low;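 active = B-score under library mean minus 3 SD, initial fluorescence not abnormally high, positive integrated signal ratio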;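 also: B-score derived from integrated fluorescence ratio over the kinetic read; more negative B-score means stronger inhibition of depolarization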
# TRPC4 agonist = opens the mouse TRPC4 cation channel; HEK293 TRPC4beta/mu-opioid, Fluo4 calcium fluorescence; active compounds read high; B-score at 10 µM; hit rate 0.49% among 310,000;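 active = B-score above 5 SD of library B-scores, and initial fluorescence ratio not above library mean plus 5 SD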;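 also: positive B-score marks a calcium rise read as TRPC4 activation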
#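 System – HEK293 cells stably co-expressing mouse TRPC4beta and mu-opioid receptor · Signal – Fluo4 calcium-sensitive dye fluorescence, kinetic, 1 Hz baseline · Benchmarks – buffer (low) and maximal DAMGO (high) · Read-out – B score of integrated fluorescence ratio per well · Incubation – dye loading 45 min room temperature, 110 s kinetic read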
# TRPC4 PAM = allosteric potentiators of mouse TRPC4 channel; Q9QUQ5; HEK293 TRPC4beta/mu-opioid, DAMGO EC20, Fluo-4 Ca2+ flux; active compounds read high; B-score at 10 µM; hit rate 0.42% among 310,000; AID 2227;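 active = B-score of calcium response area above 5 SD of library B-scores, with initial fluorescence ratio within 5 SD of library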;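 also: B-score of integrated fluorescence ratio over time as area under calcium response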
# TRPC4 sel inh 2 = mouse TRPC4 off-target activity of TRPC6 inhibitors, second screen. shares compounds with TRPC6 inhibitor. HEK293 TRPC4/MOR, membrane potential dye fluorescence; channel activated by saturating DAMGO dose. inhibition, % at 10 µM. hit rate 42% among 920. AID 2776;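 active = compounds whose fluorescence signal differed from control wells by over 3 SD, either direction, in both duplicate plates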
# TRPC4 spec = selectivity of TRPC6 inhibitors: effect on mouse TRPC4 | shares compounds with TRPC6 inhibitor | HEK293 TRPC4/mu-opioid, membrane potential fluorescence | activity change, negative = inhibition, % at 10 µM | hit rate 61% among 920;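 active = rise or fall in signal beyond 3 SD of buffer-only wells in both replicate plates, either sign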;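 also: integrated kinetic ratio of fluorescence range over baseline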
# HEK293 MPD ctr 2-1 = second check of TRPC6 inhibitor effects in parental HEK293 cells | shares compounds with TRPC6 inhibitor | parental HEK293 membrane potential dye fluorescence; maximal acetylcholine challenge after compound addition | signal change vs control, % at 10 µM | hit rate 31% among 920 | AID 2779;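 active = membrane potential signal moving either way by over 3 SD of the maximum-effect control, in both duplicate plates, meaning non-specific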
# HEK293 MPD ctr-1 = counter-screen for TRPC6 inhibitors: effect in parental HEK293 cells | parental HEK293 membrane potential dye fluorescence | shares compounds with TRPC6 inhibitor | AID 2780 | hit rate 60% among 920 | membrane potential signal change, % at 10 µM;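 active = membrane potential signal shifting up or down by more than 3 SD of buffer-only wells, on both duplicate plates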
# HEK293 MPD ctr-2 = counter-screen for TRPC6 modulators: effect in parental HEK293 cells | shares compounds with TRPC6 inhibitor | membrane potential dye fluorescence | membrane potential signal change, % at 10 µM | hit rate 51% among 2,400 | AID 488924;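 active = membrane potential signal moves up or down beyond 5 SD from buffer-only wells, on both duplicate plates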
# HEK293 MPD ctr 2-2 = second check of TRPC6 modulator effects in parental HEK293 cells | shares compounds with TRPC6 inhibitor | membrane potential dye fluorescence; after compound, maximal acetylcholine stimulation | inhibition, % at 10 µM | hit rate 14% among 2,400;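 active = membrane potential signal drops by more than 5 SD from the mean control signal, in both duplicate plates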;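 also: plate controls were acetylcholine ECmax control wells for no effect and buffer only wells for full effect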
# TRPC4 ctr mod = selectivity of TRPC6 modulators against mouse TRPC4. percent change from control (negative = decrease, positive = increase), % at 10 µM. hit rate 69% among 2,400. shares compounds with TRPC6 inhibitor. HEK293 TRPC4/mu-opioid, membrane potential fluorescence;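 active = membrane potential signal moved up or down beyond 5 SD of buffer control wells, in both duplicate plates, actives on both sides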;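 also: plate controls were assay buffer wells for no effect and DAMGO maximal-effect wells for full effect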
# TRPC4/MOR inh 2 = second check of whether TRPC6 modulators also affect mouse TRPC4; shares compounds with TRPC6 inhibitor; HEK293 TRPC4/mu-opioid, membrane potential dye fluorescence; stimulated with maximal-effect DAMGO; inhibition, % at 10 µM; hit rate 55% among 2,400;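 active = drop in membrane potential signal beyond 5 SD of the control wells in both duplicate plates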;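 also: TRPC4 counter screen for TRPC6 hits run under conditions tuned for TRPC6 not TRPC4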
# TRPC6 inh conf = confirmation of mouse TRPC6 inhibitors; HEK293-TRPC6, membrane potential dye, ACh-evoked depolarization; inhibition, % at 10 µM; hit rate 43% among 3,300; AID 488960; shares compounds with TRPC6 inhibitor;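 active = fluorescence ratio falls more than 5 SD below the full-stimulation control mean, in both duplicate runs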;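 also: integrated fluorescence ratio of peak minus minimum over baseline after agonist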
# TRPC6 act confirm = mouse TRPC6 activator confirmation. shares compounds with TRPC6 inhibitor. HEK293-TRPC6 membrane potential dye fluorescence, FDSS. activation, % at 10 µM. hit rate 11% among 2,800. AID 488961;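 active = ratio signal rise beyond 5 SD above unstimulated control wells' mean, seen in both duplicate runs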;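 also: plate controls were buffer EC0 wells for no effect and acetylcholine ECmax response for full effect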
# The depositor's hits bear a star; i = inactive; . = no result shown; + = active, no number. In the library only some 2.3% were active in any assay of this set; here they are far more common.
SMILES,TRPC6 act,TRPC4 inh,TRPC6 inhibitor,TRPC4 agonist,TRPC4 PAM,HEK293 MPD ctr-2,HEK293 MPD ctr 2-2,TRPC4 ctr mod,TRPC4/MOR inh 2,TRPC6 inh conf,TRPC6 act confirm,others
Cc1ccc(-c2nc(C)sc2CC(=O)OCC(=O)Nc2cccc([N+](=O)[O-])c2)cc1,i,i,i,i,i,.,.,.,.,.,.,
Cc1ccccc1C(=O)Nc1cccc(-c2ccc(N3CCOCC3)nn2)c1,i,i,i,i,i,.,.,.,.,.,.,
CCOC(=O)c1c(NC(C)=O)sc2c1CCN(Cc1ccccc1)C2,i,i,-5.3*,i,i,-198%*,i,-34%*,39%*,i,i,
Cc1ccc2sc(N(CCCN(C)C)C(=O)c3ccc(S(=O)(=O)N4CCc5ccccc5C4)cc3)nc2c1C,i,i,i,i,i,.,.,.,.,.,.,
C/C(=N\Nc1ccc2nncn2n1)c1ccco1,i,i,i,i,i,.,.,.,.,.,.,
COc1ccc(C2C3=C(CC(C)(C)CC3=O)Oc3ncn(Cc4ccccc4)c(=N)c32)cc1 (stereo not given),i,i,-5.4*,i,i,146%*,i,22%*,69%*,54%*,.,
CC(C)(C)NCc1cc(Br)ccc1OCc1cccs1,i,i,-11*,i,i,.,.,.,.,99%*,.,TRPC4 sel inh 2=39%*;TRPC4 spec=64%*;HEK293 MPD ctr 2-1=i;HEK293 MPD ctr-1=36%*
CCn1c2ccc(C)cc2c2nnc(NN)nc21,i,i,i,i,i,.,.,.,.,.,.,
O=C(Nc1cccc(/C=C/c2ccccn2)c1)c1ccc(-n2cncn2)c([N+](=O)[O-])c1,i,i,i,i,i,.,.,.,.,.,.,
c1ccc(-c2ccc(CNC3CC3)cc2)cc1,i,i,i,i,i,.,.,.,.,.,.,
CCCc1nc2c(C)cc(C)cc2c(N)c1CC,i,i,-6*,i,i,-94%*,i,-18%*,60%*,i,i,
CCOc1cccc(C(=O)Nc2cc(-c3nn4c(C)nnc4s3)ccc2C)c1,i,i,i,i,i,.,.,.,.,.,.,
O=C(c1ccc([N+](=O)[O-])cc1)N(Cc1ccc(Cl)cc1)N1C(=O)CCCC1=O,17*,i,-16*,47*,i,390%*,159%*,50%*,45%*,80%*,122%*,
O=C1CSC(c2c(F)cccc2Cl)N1c1cccc(F)c1 (stereo not given),i,i,-5.1*,i,i,i,i,12%*,i,i,i,
Nc1ncc([N+](=O)[O-])c(N2CCCCCC2)n1,i,i,i,i,i,.,.,.,.,.,.,
COc1ccccc1/C=C/C=N/N1CCN(Cc2ccccc2)CC1,i,i,i,i,i,.,.,.,.,.,.,
N#Cc1c(Cc2cccc3ccccc23)nn(CCO)c1N,i,i,i,i,i,.,.,.,.,.,.,
O=C(Nc1ccccc1Cl)N1CCCN(c2nc(-c3ccccc3)ns2)CC1,i,i,-5.1*,i,i,i,i,i,i,i,i,
CCOC(=O)c1c(NC(=O)CC)sc2c1CCN(Cc1ccccc1)C2,i,i,i,i,i,.,.,.,.,.,.,
COc1ccc(S(=O)(=O)n2nc(C)cc2C)cc1OC,i,i,i,i,i,.,.,.,.,.,.,
CCSc1nnc(NS(=O)(=O)c2ccc(OC)cc2)s1,i,i,i,i,i,.,.,.,.,.,.,
OCCC1CN(CC2CC2)CCN1Cc1ccc(F)c(F)c1 (stereo not given),i,i,i,i,i,.,.,.,.,.,.,
CN(C)CCN(C(=O)c1ccc(S(=O)(=O)N(C)c2ccccc2)cc1)c1nc2cc3c(cc2s1)OCO3,i,i,i,i,i,.,.,.,.,.,.,
CCCCN(CC)CCNC(=O)c1cc2c(=O)[nH]c3ccc(C)cc3c2s1,i,i,-6.3*,i,i,186%*,i,35%*,i,60%*,.,
COc1ccc(C(CNC(=O)c2cccc(S(=O)(=O)Nc3ccc(C)cc3)c2)N2CCCCC2)cc1 (stereo not given),i,i,i,i,i,.,.,.,.,.,.,
SMILES,TRPC6 act,TRPC4 inh,TRPC6 inhibitor,TRPC4 agonist,TRPC4 PAM,HEK293 MPD ctr-2,HEK293 MPD ctr 2-2,TRPC4 ctr mod,TRPC4/MOR inh 2,TRPC6 inh conf,TRPC6 act confirm,others
CN1CCc2cc3c(c4c2[C@H]1[C@H](O)c1ccccc1-4)OCO3,i,i,-5.1*,i,i,i,i,-24%*,48%*,i,i,
Cc1cc(N2CCN(C)CC2)nc2ccc(NC(=O)c3ccccc3F)cc12,i,i,i,i,i,.,.,.,.,.,.,
Cc1ccc(-c2csc(NC(=O)CSc3nc(C)cc(=O)[nH]3)n2)cc1,i,i,-7.7*,i,i,.,.,.,.,i,i,TRPC4 sel inh 2=i;TRPC4 spec=i;HEK293 MPD ctr 2-1=260%*;HEK293 MPD ctr-1=i
c1ccc(-n2cccc2CNC2CCCCC2)cc1,i,i,-6.9*,i,i,.,.,.,.,i,.,TRPC4 sel inh 2=i;TRPC4 spec=i;HEK293 MPD ctr 2-1=i;HEK293 MPD ctr-1=i
CCN(CC)CCn1c2ccccc2c2cnc(N=CN(C)C)c(C#N)c21,i,i,-7.2*,i,i,.,.,.,.,i,i,TRPC4 sel inh 2=50%*;TRPC4 spec=-20%*;HEK293 MPD ctr 2-1=i;HEK293 MPD ctr-1=-166%*
COc1ccc(NC(=S)NN2C(C)CCCC2C)cc1 (stereo not given),i,i,i,i,i,.,.,.,.,.,.,
COc1cc(C(=O)Nc2ccc3c(c2)N(C(=O)CCN(C)C)c2ccccc2CC3)cc(OC)c1OC,i,i,-8.8*,i,i,i,i,i,i,58%*,i,
